Measured values as given in ChEMBL document CHEMBL1255358, “Relation between genetic markers of drug resistance and susceptibility profile of clinical Neisseria gonorrhoeae strains” (2008).

Tests used:
Assay type in all cases: functional
Neisseria gonorrhoeae [1] = assay: Antimicrobial activity against Neisseria gonorrhoeae obtained from patient with uncomplicated gonorrhea assessed as incidence of susceptible isolates by agar dilution method
How it was run: (§1)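 Agar dilution MICs on GC agar supplemented with PolyViteX, tested against penicillin, tetracycline and fluoroquinolones. Clinical isolates were shipped frozen on dry ice to a central laboratory, recovered from cryobeads on GC agar plates and subcultured once before testing. Strain ATCC 49226 served as the control. Isolates were classed susceptible, intermediate or resistant using current CLSI interpretive criteria.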

Neisseria gonorrhoeae [2] = assay: Antimicrobial activity against Neisseria gonorrhoeae obtained from patient with uncomplicated gonorrhea expressing penA mutant gene assessed as percentage intermediate isolates by agar dilution method
How it was run: (§2)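 Clinical isolates shipped frozen on dry ice to a central lab, recovered from cryobeads onto GC agar and subcultured once. MICs were determined by agar dilution on GC agar supplemented with PolyViteX, with strain ATCC 49226 as control. Isolates were classed susceptible, intermediate or resistant by current CLSI criteria. Genotypes were assigned by PCR, and by minisequencing with MALDI-TOF mass spectrometry.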

Neisseria gonorrhoeae [3] = assay: Antimicrobial activity against Neisseria gonorrhoeae obtained from patient with uncomplicated gonorrhea assessed as incidence of resistant isolates by agar dilution method; how it was run: as §2
Neisseria gonorrhoeae [4] = assay: Antimicrobial activity against Neisseria gonorrhoeae obtained from patient with uncomplicated gonorrhea assessed as percentage intermediate isolates by agar dilution method; how it was run: as §1
Neisseria gonorrhoeae [5] = assay: Antimicrobial activity against Neisseria gonorrhoeae obtained from patient with uncomplicated gonorrhea expressing beta-lactamase TEM-1 mutant gene assessed as incidence of resistant isolates by agar dilution method; how it was run: as §2
Neisseria gonorrhoeae [6] = assay: Antimicrobial activity against Neisseria gonorrhoeae obtained from patient with uncomplicated gonorrhea expressing penA mutant gene assessed as incidence of resistant isolates by agar dilution method; how it was run: as §2
Neisseria gonorrhoeae [7] = assay: Antimicrobial activity against Neisseria gonorrhoeae obtained from patient with uncomplicated gonorrhea expressing penA, penB and mtrR mutant gene assessed as incidence of susceptible isolates by agar dilution method; how it was run: as §2
Neisseria gonorrhoeae [8] = assay: Antimicrobial activity against Neisseria gonorrhoeae obtained from patient with uncomplicated gonorrhea expressing penA and ponA mutant gene assessed as incidence of resistant isolates by agar dilution method; how it was run: as §2
Neisseria gonorrhoeae [9] = assay: Antimicrobial activity against Neisseria gonorrhoeae obtained from patient with uncomplicated gonorrhea expressing mtrR mutant gene assessed as incidence of susceptible isolates by agar dilution method; how it was run: as §2
Neisseria gonorrhoeae [10] = assay: Antimicrobial activity against Neisseria gonorrhoeae obtained from patient with uncomplicated gonorrhea expressing penA and ponA mutant gene assessed as incidence of susceptible isolates by agar dilution method; how it was run: as §2
Neisseria gonorrhoeae [11] = assay: Antimicrobial activity against Neisseria gonorrhoeae obtained from patient with uncomplicated gonorrhea expressing penA and mtrR mutant gene assessed as incidence of resistant isolates by agar dilution method; how it was run: as §2
Neisseria gonorrhoeae [12] = assay: Antimicrobial activity against Neisseria gonorrhoeae obtained from patient with uncomplicated gonorrhea expressing penA, penB, ponA and mtrR mutant gene assessed as incidence of resistant isolates by agar dilution method; how it was run: as §2
Neisseria gonorrhoeae [13] = assay: Antimicrobial activity against Neisseria gonorrhoeae obtained from patient with uncomplicated gonorrhea expressing penA, penB and mtrR mutant gene assessed as incidence of resistant isolates by agar dilution method; how it was run: as §2
Neisseria gonorrhoeae [14] = assay: Antimicrobial activity against Neisseria gonorrhoeae obtained from patient with uncomplicated gonorrhea expressing penA and mtrR mutant gene assessed as incidence of susceptible isolates by agar dilution method; how it was run: as §2
Neisseria gonorrhoeae [15] = assay: Antimicrobial activity against Neisseria gonorrhoeae obtained from patient with uncomplicated gonorrhea expressing penA, ponA and mtrR mutant gene assessed as incidence of resistant isolates by agar dilution method; how it was run: as §2
Neisseria gonorrhoeae [16] = assay: Antimicrobial activity against Neisseria gonorrhoeae obtained from patient with uncomplicated gonorrhea expressing beta-lactamase TEM-1 mutant gene assessed as percentage intermediate isolates by agar dilution method; how it was run: as §2
Neisseria gonorrhoeae [17] = assay: Antimicrobial activity against Neisseria gonorrhoeae obtained from patient with uncomplicated gonorrhea expressing penA and ponA mutant gene assessed as percentage intermediate isolates by agar dilution method; how it was run: as §2
Neisseria gonorrhoeae [18] = assay: Antimicrobial activity against Neisseria gonorrhoeae obtained from patient with uncomplicated gonorrhea expressing penA, penB and ponA mutant gene assessed as incidence of susceptible isolates by agar dilution method; how it was run: as §2
Neisseria gonorrhoeae [19] = assay: Antimicrobial activity against Neisseria gonorrhoeae obtained from patient with uncomplicated gonorrhea expressing penA and penB mutant gene assessed as incidence of susceptible isolates by agar dilution method; how it was run: as §2
Neisseria gonorrhoeae [20] = assay: Antimicrobial activity against Neisseria gonorrhoeae obtained from patient with uncomplicated gonorrhea expressing penA, penB and ponA mutant gene assessed as percentage intermediate isolates by agar dilution method; how it was run: as §2
Neisseria gonorrhoeae [21] = assay: Antimicrobial activity against Neisseria gonorrhoeae obtained from patient with uncomplicated gonorrhea expressing penA, ponA and mtrR mutant gene assessed as percentage intermediate isolates by agar dilution method; how it was run: as §2
Neisseria gonorrhoeae [22] = assay: Antimicrobial activity against Neisseria gonorrhoeae obtained from patient with uncomplicated gonorrhea expressing penA mutant gene assessed as incidence of susceptible isolates by agar dilution method; how it was run: as §2
Neisseria gonorrhoeae [23] = assay: Antimicrobial activity against Neisseria gonorrhoeae obtained from patient with uncomplicated gonorrhea expressing penA, penB, ponA and mtrR mutant gene assessed as percentage intermediate isolates by agar dilution method; how it was run: as §2
Neisseria gonorrhoeae [24] = assay: Antimicrobial activity against Neisseria gonorrhoeae obtained from patient with uncomplicated gonorrhea expressing beta-lactamase TEM-1 mutant gene assessed as incidence of susceptible isolates by agar dilution method; how it was run: as §2
Neisseria gonorrhoeae [25] = assay: Antimicrobial activity against Neisseria gonorrhoeae obtained from patient with uncomplicated gonorrhea expressing penA, penB and ponA mutant gene assessed as incidence of resistant isolates by agar dilution method; how it was run: as §2
Neisseria gonorrhoeae [26] = assay: Antimicrobial activity against Neisseria gonorrhoeae obtained from patient with uncomplicated gonorrhea expressing mtrR mutant gene assessed as incidence of resistant isolates by agar dilution method; how it was run: as §2
Neisseria gonorrhoeae [27] = assay: Antimicrobial activity against Neisseria gonorrhoeae obtained from patient with uncomplicated gonorrhea expressing penA and mtrR mutant gene assessed as percentage intermediate isolates by agar dilution method; how it was run: as §2
Neisseria gonorrhoeae [28] = assay: Antimicrobial activity against Neisseria gonorrhoeae obtained from patient with uncomplicated gonorrhea expressing penA, penB, ponA and mtrR mutant gene assessed as incidence of susceptible isolates by agar dilution method; how it was run: as §2
Neisseria gonorrhoeae [29] = assay: Antimicrobial activity against Neisseria gonorrhoeae obtained from patient with uncomplicated gonorrhea expressing penB mutant gene assessed as percentage intermediate isolates by agar dilution method
How it was run: (§3)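 Clinical N. gonorrhoeae isolates were shipped frozen on dry ice and recovered from cryobeads on GC agar. They were subcultured once and then tested by agar dilution on GC agar with PolyViteX supplement, with ATCC 49226 as the control strain. Susceptible, intermediate or resistant status was set by CLSI criteria. Genotype came from PCR for blaTEM-1/tet(M) and from primer-extension minisequencing with MALDI-TOF detection of SNPs.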

Neisseria gonorrhoeae [30] = assay: Antimicrobial activity against Neisseria gonorrhoeae obtained from patient with uncomplicated gonorrhea expressing penA, penB and mtrR mutant gene assessed as percentage intermediate isolates by agar dilution method; how it was run: as §2
Neisseria gonorrhoeae [31] = assay: Antimicrobial activity against Neisseria gonorrhoeae obtained from patient with uncomplicated gonorrhea expressing mtrR mutant gene assessed as percentage intermediate isolates by agar dilution method; how it was run: as §2
Neisseria gonorrhoeae [32] = assay: Antimicrobial activity against Neisseria gonorrhoeae obtained from patient with uncomplicated gonorrhea expressing penA and penB mutant gene assessed as incidence of resistant isolates by agar dilution method; how it was run: as §2
Neisseria gonorrhoeae [33] = assay: Antimicrobial activity against Neisseria gonorrhoeae obtained from patient with uncomplicated gonorrhea expressing penB mutant gene assessed as incidence of resistant isolates by agar dilution method; how it was run: as §2
Neisseria gonorrhoeae [34] = assay: Antimicrobial activity against Neisseria gonorrhoeae obtained from patient with uncomplicated gonorrhea expressing penA, ponA and mtrR mutant gene assessed as incidence of susceptible isolates by agar dilution method; how it was run: as §2
Neisseria gonorrhoeae [35] = assay: Antimicrobial activity against Neisseria gonorrhoeae obtained from patient with uncomplicated gonorrhea expressing penB mutant gene assessed as incidence of susceptible isolates by agar dilution method; how it was run: as §3
Neisseria gonorrhoeae [36] = assay: Antimicrobial activity against Neisseria gonorrhoeae obtained from patient with uncomplicated gonorrhea expressing penA and penB mutant gene assessed as percentage intermediate isolates by agar dilution method; how it was run: as §2
Neisseria gonorrhoeae [37] = assay: Antimicrobial activity against Neisseria gonorrhoeae obtained from patient with uncomplicated gonorrhea expressing rpsJ and mtrR mutant gene assessed as percentage intermediate isolates by agar dilution method; how it was run: as §3
Neisseria gonorrhoeae [38] = assay: Antimicrobial activity against Neisseria gonorrhoeae obtained from patient with uncomplicated gonorrhea expressing rpsJ mutant gene assessed as percentage intermediate isolates by agar dilution method; how it was run: as §3
Neisseria gonorrhoeae [39] = assay: Antimicrobial activity against Neisseria gonorrhoeae obtained from patient with uncomplicated gonorrhea expressing rpsJ and mtrR mutant gene assessed as incidence of susceptible isolates by agar dilution method; how it was run: as §3
Neisseria gonorrhoeae [40] = assay: Antimicrobial activity against Neisseria gonorrhoeae obtained from patient with uncomplicated gonorrhea expressing tetM mutant gene in combination with variants of other gene loci assessed as incidence of resistant isolates by agar dilution method; how it was run: as §3
Neisseria gonorrhoeae [41] = assay: Antimicrobial activity against Neisseria gonorrhoeae obtained from patient with uncomplicated gonorrhea expressing rpsJ mutant gene assessed as incidence of susceptible isolates by agar dilution method; how it was run: as §3
Neisseria gonorrhoeae [42] = assay: Antimicrobial activity against Neisseria gonorrhoeae obtained from patient with uncomplicated gonorrhea expressing tetM mutant gene in combination with variants of other gene loci assessed as percentage intermediate isolates by agar dilution method; how it was run: as §3
Neisseria gonorrhoeae [43] = assay: Antimicrobial activity against Neisseria gonorrhoeae obtained from patient with uncomplicated gonorrhea expressing tetM mutant gene in combination with variants of other gene loci assessed as incidence of susceptible isolates by agar dilution method; how it was run: as §3
Neisseria gonorrhoeae [44] = assay: Antimicrobial activity against Neisseria gonorrhoeae obtained from patient with uncomplicated gonorrhea expressing rpsJ, penB and mtrR mutant gene assessed as incidence of susceptible isolates by agar dilution method; how it was run: as §3
Neisseria gonorrhoeae [45] = assay: Antimicrobial activity against Neisseria gonorrhoeae obtained from patient with uncomplicated gonorrhea expressing rpsJ, penB and mtrR mutant gene assessed as percentage intermediate isolates by agar dilution method; how it was run: as §3
Neisseria gonorrhoeae [46] = assay: Antimicrobial activity against Neisseria gonorrhoeae obtained from patient with uncomplicated gonorrhea expressing rpsJ mutant gene assessed as incidence of resistant isolates by agar dilution method; how it was run: as §3
Neisseria gonorrhoeae [47] = assay: Antimicrobial activity against Neisseria gonorrhoeae obtained from patient with uncomplicated gonorrhea expressing rpsJ, penB and mtrR mutant gene assessed as incidence of resistant isolates by agar dilution method; how it was run: as §3
Neisseria gonorrhoeae [48] = assay: Antimicrobial activity against Neisseria gonorrhoeae obtained from patient with uncomplicated gonorrhea expressing rpsJ and penB mutant gene assessed as incidence of susceptible isolates by agar dilution method; how it was run: as §3
Neisseria gonorrhoeae [49] = assay: Antimicrobial activity against Neisseria gonorrhoeae obtained from patient with uncomplicated gonorrhea expressing rpsJ and penB mutant gene assessed as incidence of resistant isolates by agar dilution method; how it was run: as §3
Neisseria gonorrhoeae [50] = assay: Antimicrobial activity against Neisseria gonorrhoeae obtained from patient with uncomplicated gonorrhea expressing rpsJ and mtrR mutant gene assessed as incidence of resistant isolates by agar dilution method; how it was run: as §3
Neisseria gonorrhoeae [51] = assay: Antimicrobial activity against Neisseria gonorrhoeae obtained from patient with uncomplicated gonorrhea expressing rpsJ and penB mutant gene assessed as percentage intermediate isolates by agar dilution method; how it was run: as §3

O=C(O)c1cn(C2CC2)c2cc(N3CCNCC3)c(F)cc2c1=O [CIPROFLOXACIN]
Activity (Neisseria gonorrhoeae [1]): 99.3%
Activity (Neisseria gonorrhoeae [2]): 0%
Activity (Neisseria gonorrhoeae [3]): 0%
Activity (Neisseria gonorrhoeae [4]): 0.7%

CC1(C)S[C@@H]2[C@H](NC(=O)Cc3ccccc3)C(=O)N2[C@H]1C(=O)O [PENICILLIN G]
Activity (Neisseria gonorrhoeae [5]): 83.3%
Activity (Neisseria gonorrhoeae [6]): 3.9%
Activity (Neisseria gonorrhoeae [7]): 50%
Activity (Neisseria gonorrhoeae [8]): 5.1%
Activity (Neisseria gonorrhoeae [9]): 100%
Activity (Neisseria gonorrhoeae [10]): 15.4%
Activity (Neisseria gonorrhoeae [11]): 6.7%
Activity (Neisseria gonorrhoeae [12]): 17.3%
Activity (Neisseria gonorrhoeae [13]): 0%
Activity (Neisseria gonorrhoeae [14]): 33.3%
Activity (Neisseria gonorrhoeae [15]): 8%
Activity (Neisseria gonorrhoeae [16]): 16.7%
Activity (Neisseria gonorrhoeae [17]): 79.5%
Activity (Neisseria gonorrhoeae [1]): 90.7%
Activity (Neisseria gonorrhoeae [18]): 7.9%
Activity (Neisseria gonorrhoeae [19]): 28.6%
Activity (Neisseria gonorrhoeae [20]): 82.8%
Activity (Neisseria gonorrhoeae [21]): 82.3%
Activity (Neisseria gonorrhoeae [22]): 49%
Activity (Neisseria gonorrhoeae [2]): 47.1%
Activity (Neisseria gonorrhoeae [23]): 71.4%
Activity (Neisseria gonorrhoeae [3]): 0%
Activity (Neisseria gonorrhoeae [24]): 0%
Activity (Neisseria gonorrhoeae [25]): 9.2%
Activity (Neisseria gonorrhoeae [26]): 0%
Activity (Neisseria gonorrhoeae [27]): 60%
Activity (Neisseria gonorrhoeae [4]): 9.3%
Activity (Neisseria gonorrhoeae [28]): 11.3%
Activity (Neisseria gonorrhoeae [29]): 0%
Activity (Neisseria gonorrhoeae [30]): 50%
Activity (Neisseria gonorrhoeae [31]): 0%
Activity (Neisseria gonorrhoeae [32]): 0%
Activity (Neisseria gonorrhoeae [33]): 0%
Activity (Neisseria gonorrhoeae [34]): 9.7%
Activity (Neisseria gonorrhoeae [35]): 100%
Activity (Neisseria gonorrhoeae [36]): 71.4%

CN(C)[C@@H]1C(O)=C(C(N)=O)C(=O)[C@@]2(O)C(O)=C3C(=O)c4c(O)cccc4[C@@](C)(O)[C@H]3C[C@@H]12 [TETRACYCLINE]
Activity (Neisseria gonorrhoeae [37]): 26.9%
Activity (Neisseria gonorrhoeae [9]): 100%
Activity (Neisseria gonorrhoeae [38]): 50.8%
Activity (Neisseria gonorrhoeae [39]): 26.9%
Activity (Neisseria gonorrhoeae [40]): 100%
Activity (Neisseria gonorrhoeae [41]): 30.5%
Activity (Neisseria gonorrhoeae [42]): 0%
Activity (Neisseria gonorrhoeae [1]): 83.5%
Activity (Neisseria gonorrhoeae [43]): 0%
Activity (Neisseria gonorrhoeae [44]): 20.9%
Activity (Neisseria gonorrhoeae [45]): 23%
Activity (Neisseria gonorrhoeae [2]): 0%
Activity (Neisseria gonorrhoeae [46]): 18.7%
Activity (Neisseria gonorrhoeae [3]): 0%
Activity (Neisseria gonorrhoeae [47]): 56.1%
Activity (Neisseria gonorrhoeae [26]): 0%
Activity (Neisseria gonorrhoeae [4]): 16.5%
Activity (Neisseria gonorrhoeae [48]): 20.7%
Activity (Neisseria gonorrhoeae [31]): 0%
Activity (Neisseria gonorrhoeae [49]): 54%
Activity (Neisseria gonorrhoeae [50]): 46.2%
Activity (Neisseria gonorrhoeae [51]): 25.3%
